Source: PubChem BioAssay (Johns Hopkins Ion Channel Center)
MrgX1 allo act: positive allosteric modulators of MrgX1, primary screen, HEK293 cells, Fluo-4 calcium flux. 310,000 compounds, 0.63% hits. Mas-related G-protein coupled receptor member X1 (Homo sapiens), Q96LB2. FDSS; stronger effect = higher value. B-score at 10 µM;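 active = plate-corrected calcium response at least 3 library SD above typical, normal starting fluorescence, not activating the receptor alone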;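 also: compound read alongside a low EC10 to EC30 dose of BAM8-22 agonist; peak minus trough fluorescence over baseline measured at the second addition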
Target sequence (Q96LB2 whole entry, looked up): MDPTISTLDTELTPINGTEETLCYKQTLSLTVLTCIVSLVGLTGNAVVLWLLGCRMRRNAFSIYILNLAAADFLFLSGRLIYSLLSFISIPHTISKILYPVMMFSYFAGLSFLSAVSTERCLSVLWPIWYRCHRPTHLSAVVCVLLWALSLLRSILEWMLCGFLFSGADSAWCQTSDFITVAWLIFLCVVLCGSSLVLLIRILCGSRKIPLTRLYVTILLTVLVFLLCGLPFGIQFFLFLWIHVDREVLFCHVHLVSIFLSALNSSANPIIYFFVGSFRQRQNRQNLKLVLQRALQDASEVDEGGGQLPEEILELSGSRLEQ
RGS4 act: RGS4 potentiators or activators, primary screen, cell-based, HEK293 M3R inducible RGS4, calcium flux; carbachol calcium flux Fluo4; stronger effect = lower value; B-score at 10 µM; 310,000 compounds, 0.92% hits;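 active = B-score of the integrated calcium signal more than 4 SD below the library mean, with starting fluorescence not abnormally high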;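 also: negative B-score means reduced calcium response which marks RGS4 activation or potentiation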
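System: HEK293 FlpIn-TREx cells, stable M3R, doxycycline-inducible RGS4. Timing: overnight RGS4 induction, 30 min dye load 37 °C, 20 min compound RT. Also added: carbachol, ECmax concentration. Measured by: Fluo4 fluorescence kinetic imaging of calcium. Evaluation: integrated calcium ratio converted to B score.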
MrgX1 ag: agonists of human MrgX1 receptor, primary screen, HEK293 cells, Fluo-4 calcium flux; Fluo-4 calcium fluorescence, agonist mode; stronger effect = higher value; B-score at 10 µM; 310,000 compounds, 0.44% hits;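 active = calcium response B-score plate-corrected fluorescence ratio at least 3 library SD, with starting fluorescence B-score inside 5 SD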
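Test system: Stable human MrgX1 HEK293 cell line | Schedule: Overnight plating before 1 h dye loading | Read-out basis: Baseline-normalised fluorescence change ratio, B-scored | Detection: Kinetic calcium dye fluorescence, Fluo-4 NW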
RGS4 block: RGS4 inhibitors, primary screen, cell-based, HEK293 M3R inducible RGS4, calcium flux; Fluo-4 calcium flux; stronger effect = higher value; triggered by carbachol at its EC20; B-score at 10 µM; 310,000 compounds, 0.45% hits; AID 463165, 2010;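 active = B-score, a plate-corrected calcium signal, over three deviations above library mean, with baseline fluorescence within five deviations of library mean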;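 also: RGS4 expression induced by doxycycline in cells with stable M3 receptor; B-score is computed from the integrated fluorescence ratio over baseline after carbachol; higher B-score means a larger calcium signal and so more RGS4 inhibition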
Target sequence (P49798 whole entry, looked up): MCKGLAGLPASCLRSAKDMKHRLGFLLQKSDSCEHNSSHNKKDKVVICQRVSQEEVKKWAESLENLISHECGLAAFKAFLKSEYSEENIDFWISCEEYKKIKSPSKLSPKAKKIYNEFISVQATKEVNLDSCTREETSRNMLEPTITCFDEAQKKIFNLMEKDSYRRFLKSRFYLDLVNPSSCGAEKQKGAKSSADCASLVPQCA
MrgX1 antagonist: antagonists of human MrgX1 receptor, primary screen, HEK293 cells, Fluo-4 calcium flux | BAM8-22 antagonism; stronger effect = lower value | 310,000 compounds, 1.3% hits | Mas-related G-protein coupled receptor member X1 (Homo sapiens), Q96LB2 | B-score at 10 µM;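 active = calcium-response B-score plate-corrected more than 3 library SD below zero, starting fluorescence within 5 deviations, no agonist response on first addition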;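 also: peak minus trough fluorescence over baseline after final BAM8-22 challenge near maximal dose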
Numbers without * were called inactive; i = inactive; . = not tested or not shown; ! = not active in a repeat. This is a sample that favours compounds with a hit; in the whole collection about 3.5% have one here.

SMILES	MrgX1 allo act	RGS4 act	MrgX1 ag	RGS4 block	MrgX1 antagonist
Cc1sc(NC(=O)C2CCCCC2C(=O)O)c(C(N)=O)c1-c1ccc(C(C)C)cc1 (centres undefined)	i	i	53.5*	i	i
NC(=S)N=Nc1ccc(NN=C(N)N)cc1	i	i	31.1*	i	i
O=C(O)CNS(=O)(=O)c1cccc(Cl)c1	i	i	i	i	i
CCC(=O)Nc1ccc(NC(=S)NC(=O)Cc2ccccc2)cc1	i	i	i	i	i
O=C(COc1ccc(-c2nnco2)cc1)Nc1ccc(C(F)(F)F)cc1	i	i	i	i	i
CCS(=O)(=O)CCSc1nc2ccccc2s1	i	i	i	i	i
O=C(N=C1SC2CS(=O)(=O)CC2N1c1ccc(OC(F)(F)F)cc1)C1CC1 (centres undefined)	i	i	i	i	i
CC(C)(C)C(=O)COC(=O)C1=NN(c2ccccc2)C(=O)CC1	i	i	i	i	i
CC(Oc1ccccc1Cl)C(=O)Nc1ccc(S(=O)(=O)N2CCCC2)cc1 (centres undefined)	i	-7.16*	i	i	i
Cc1ccc(S(=O)(=O)N2CC(C(=O)O)=CC[C@H]2c2ccc(Cl)cc2)cc1	i	.	i	.	i
Cc1cccc(N2CCN(C(=O)c3cn(C)c(=O)c4c3c3ccccc3n4C)CC2)c1C	9.52*	i	i	i	i
C=CCNC(=O)c1ccc(C(=O)c2ccccc2)cc1	i	i	i	i	i
O=c1c2ccccc2nc(COc2ccccc2)n1/N=C/c1ccc(O)c(O)c1	i	-7.65*	i	i	i
COc1ccc(CC(=O)Nc2cccc(-c3nnc(-c4ccco4)o3)c2)cc1	i	i	i	i	i
Cc1ccc(-c2nc3ncccn3c2Nc2ccccc2C)o1	i	i	i	i	i
Cn1c(SCC(=O)Nc2cccc(F)c2)nc2c([nH]c3ccccc32)c1=O	i	i	i	i	i
C[C@H](O)[C@H](O)[C@H]1CNc2nc(N)[nH]c(=O)c2N1	i	i	i	i	-5.43*
CCCN1CCN(CCCNC(=O)C2CCCN(c3nc4ccc(OCC)cc4s3)C2)CC1 (centres undefined)	i	i	i	i	i
O=[N+]([O-])c1ccc(/C=N/Nc2nc(NCc3ccccc3)nc(N3CCOCC3)n2)cc1	i	i	i	i	i
CCCOC(=O)c1c(-c2ccc(OC)cc2)oc2ccc(-c3ccc(OC)nc3)cc12	i	i	i	i	-8.26*
CCCc1cc(=O)oc2cc(C)cc(OCC(=O)NCCCN3CCCC3=O)c12	i	i	i	i	i
O=C(Nc1nnc(SCc2ccccc2)s1)c1cccc([N+](=O)[O-])c1	i	i	i	i	i
CCCC1=NN2C(=N)/C(=C\c3ccc(SCc4ccco4)o3)C(=O)N=C2S1	i	i	31.5*	i	i
N#Cc1ccccc1CN1C(=O)NC2(CCCCCC2)C1=O	i	i	i	i	i
CC(C)Cn1c(=O)c(C(=O)Nc2ccncc2)c(O)c2ccccc21	i	-8.92*	i	i	i
SMILES	MrgX1 allo act	RGS4 act	MrgX1 ag	RGS4 block	MrgX1 antagonist
O=C(O)CC(CC(=O)NCC(O)c1ccccc1)c1ccccc1 (centres undefined)	i	i	i	i	i
COc1cccc(Nc2ncnc3sccc23)c1	i	i	i	i	i
COc1cc(CN2CCc3ccc(NC(=O)CCc4ccccc4OC)cc3C2)ccc1O	i	i	i	i	i
CCOC(=O)C1CCN(S(=O)(=O)c2ccc3c(c2)CC(=O)N3C)CC1	i	i	38.8*	i	i
Cc1onc(-c2ccccc2)c1C(=O)Nc1ncc([N+](=O)[O-])s1	i	i	i	i	-4.55*
Cc1cc(NC(=O)CCC(=O)N(CC(=O)NC2CCCC2)c2ccc(Cl)cc2)no1	i	i	i	i	i
C/C(=N\O)C(C)(C)Nc1ccc(Cl)cc1	i	i	43.6*	i	i
CC(/C=N/NC(=O)Cc1cccn1C)=C\c1ccccc1	11.8*	i	i	i	i
Cc1ccc(S(=O)(=O)CCc2nc3ccccc3[nH]2)cc1	i	i	i	i	i
COc1cc(/C(C)=C/c2ccccc2)c2c(c1)oc1ccccc12	9*	i	i	i	i
COc1ccc(/C=C/C(=O)C2C(=O)C=C(C)OC2=O)cc1O (centres undefined)	i	i	i	i	-4.67*
Cc1nn(-c2ccccc2)c(Cl)c1/C=N/NC(=O)OC(C)(C)C	i	-7.99*	i	i	i
O=C(CCNC(=O)c1ccco1)Nc1ccc(Cl)c(C(F)(F)F)c1	i	i	i	i	i
N=C1/C(=C\c2ccc(-c3cccc(C(=O)O)c3)o2)C(=O)N=C2SC=C(c3ccccc3)N12	7.05*	i	i	i	i
CC1(C)CC(=O)C(C(c2ccco2)C2C(=O)CC(C)(C)CC2=O)C(=O)C1	i	i	i	i	-6.82*
CC1(C)CC(=O)C2=C(C1)OC1=C(C2)C(=O)CC(C)(C)C1	i	i	i	i	i
CCn1nc(C)c(CN2CCCC(C(=O)c3cccc(OC(C)C)c3)C2)c1C (centres undefined)	i	i	i	i	i
COc1ccc(/C=C2\SC(=O)N(CCNC(=O)Cc3coc4cc(C)ccc34)C2=O)cc1OC	i	-8.49*	i	i	i
COc1cccc(/C=C/C(=O)NCc2cn3cc(Cl)ccc3n2)c1OC	i	i	i	i	i
CN1CCN(C(=O)/C=C/c2ccc([N+](=O)[O-])o2)CC1	.	i	.	i	.
CCn1cc(C(=O)NCCCN2CCCC(C)C2)c(=O)c2cc(S(=O)(=O)N3CCc4ccccc4C3)ccc21 (centres undefined)	i	-7.2*	i	i	i
C#CCOCCOCCOCCNc1nc(N2CCN(C(=O)CCCCCCCCCCNC(=O)[C@H](CCCCN)n3cc(C[C@@H](C)CC)nn3)CC2)nc(N2CCN(C(=O)CCCCCCCCCCNC(=O)[C@H](CCCCN)n3cc(C[C@@H](C)CC)nn3)CC2)n1	i	.	89*	.	i
CC1(C)CC(=O)C(=Cc2cn(CCC#N)nc2-c2ccc(Cl)cc2)C(=O)C1	i	i	i	i	i
CCOC(=O)C1=C(CSc2nc(-c3ccccc3)ccc2C#N)OC(N)=C(C#N)C1c1cccnc1 (centres undefined)	i	i	i	i	-6.1*
